# Measurements collected from several papers.
# Each line is one published result; the experiments were not run side by side.
# Target: Acetylcholinesterase (ACHE, Homo sapiens, UniProt P22303)
# Action: inhibitor
SMILES,test,IC50
O=[N+]([O-])c1c[nH]c(-c2n[nH]c(=S)n2/N=C/c2ccc(Oc3ccccc3)cc2)c1,"enzyme activity, Ellman",19.3 µM
O=C(NCCN1CCCCC1)c1cccc([N+](=O)[O-])c1,"enzyme activity, Ellman",2 µM
COc1ccc(S(=O)(=O)Oc2ccc(C=NNC(=O)c3ccc(F)cc3)cc2OC)cc1,"enzyme activity, Ellman",0.0614 µM
O=[N+]([O-])c1c[nH]c(-c2n[nH]c(=S)n2/N=C/c2ccc(Br)c(Cl)c2)c1,"enzyme activity, Ellman",22.9 µM
COc1cccc(C=NNC(=O)c2cc(-c3cn(C)c4ccccc34)on2)c1OC,enzyme activity,> 100 µM
C#CCN(C)CCCCCCOc1cccc(CN(C)c2c3c(nc4ccccc24)CCCC3)c1,"enzyme activity, Ellman",1.16 µM
O=C(NCCN1CCCCC1)c1cccc(F)c1,"enzyme activity, Ellman",1.6 µM
C#CCN(C)CCCCCCOCc1ccc(CN(C)c2c3c(nc4ccc(C)cc24)CCCC3)cc1,"enzyme activity, Ellman",45.8 µM
CNC(=O)c1ccc(-c2cnn3ccc(C(=O)N(C)c4ccc(Cl)c(C(=O)OC)c4)cc23)cc1,cell-free assay,> 30 µM
Cn1cc(-c2cc(C(=O)NN=Cc3ccccc3)no2)c2ccccc21,enzyme activity,> 100 µM
COc1ccc(S(=O)(=O)Oc2ccc(C=NNC(=O)c3ccc(F)cc3)cc2)cc1,"enzyme activity, Ellman",0.0121 µM
C#CCN(C)CCCCCOCc1ccc(CN(C)c2c3c(nc4ccc(C)cc24)CCCC3)cc1,"enzyme activity, Ellman",13.4 µM
O=[N+]([O-])c1c[nH]c(-c2n[nH]c(=S)n2/N=C/c2ccc(F)c(O)c2)c1,"enzyme activity, Ellman",9.2 µM
COc1ccccc1C(=O)NCCN1CCCCC1,"enzyme activity, Ellman",4.7 µM
Cn1cc(-c2cc(C(=O)NN=Cc3cccc(Br)c3)no2)c2ccccc21,enzyme activity,> 100 µM
O=C(NCCN1CCCCC1)c1cccc(Cl)c1,"enzyme activity, Ellman",0.63 µM
C#CCN(C)CCCCCOCc1ccc(CN(C)c2c3c(nc4ccccc24)CCCC3)cc1,"enzyme activity, Ellman",4.84 µM
O=[N+]([O-])c1c[nH]c(-c2n[nH]c(=S)n2/N=C/c2cc(Cl)cc(Cl)c2)c1,"enzyme activity, Ellman",13.6 µM
COc1ccc(S(=O)(=O)Oc2cc(OC)ccc2C=NNC(=O)c2ccc(F)cc2)cc1,"enzyme activity, Ellman",0.0919 µM
COc1ccc(OC)c(C=NNC(=O)c2cc(-c3cn(C)c4ccccc34)on2)c1,enzyme activity,> 100 µM
C#CCN(C)CCCCOCc1ccc(CN(C)c2c3c(nc4ccccc24)CCCC3)cc1,"enzyme activity, Ellman",2.36 µM
O=[N+]([O-])c1c[nH]c(-c2n[nH]c(=S)n2/N=C/c2ccc(F)cc2)c1,"enzyme activity, Ellman",8.2 µM
Cn1cc(-c2cc(C(=O)NN=Cc3ccccc3F)no2)c2ccccc21,enzyme activity,> 100 µM
COc1ccc(C(=O)NCCN2CCCCC2)cc1,"enzyme activity, Ellman",5.6 µM
O=[N+]([O-])c1c[nH]c(-c2n[nH]c(=S)n2/N=C/c2cc(O)cc(F)c2)c1,"enzyme activity, Ellman",8.8 µM
COC(=O)c1cc(N(C)C(=O)c2ccn3ncc(-c4ccc(C(=O)O)cc4)c3c2)ccc1Cl,cell-free assay,> 30 µM
O=[N+]([O-])c1c[nH]c(-c2n[nH]c(=S)n2/N=C/c2ccc(Br)c(Br)c2)c1,"enzyme activity, Ellman",27.1 µM
C#CCN(C)CCCCCCCOc1cccc(CN(C)c2c3c(nc4ccccc24)CCCC3)c1,"enzyme activity, Ellman",1.14 µM
O=[N+]([O-])c1c[nH]c(-c2n[nH]c(=S)n2/N=C/c2ccc(F)c([N+](=O)[O-])c2)c1,"enzyme activity, Ellman",15.5 µM
O=C(NCCN1CCCCC1)c1ccc(F)cc1,"enzyme activity, Ellman",3.1 µM
COc1ccccc1C=NNC(=O)c1cc(-c2cn(C)c3ccccc23)on1,enzyme activity,34.2 µM
